Test results published in ChEMBL document CHEMBL5715941, “AZD1152, a selective inhibitor of Aurora B kinase, inhibits human tumor xenograft growth by inducing apoptosis” (Clin Cancer Res, 2007).
Activity calls are given as the source filed them. The rule behind the calls is not given here.

How the values were obtained:
SW-620 [1] = assay: Antitumor activity against human SW620 cells xenografted in immunodeficient Swiss athymic mouse assessed as inhibition of tumor volume at 25 mg/kg/day, iv for 3 days on days 6 to 8 and measured on day 24 relative to control; assay type: functional; settings: SW-620, 456 h, time 19 day
Summary of the method: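 Male Swiss nude mice bearing s.c. flank SW620 xenografts (cells in Matrigel), randomized (n = 8-11) at 0.2-0.3 cm3. AZD1152 in Tris buffer pH 9, or vehicle, given as a once-daily i.v. or i.p. bolus. Caliper volumes up to 3×/week; inhibition from change in control vs treated volume; one-tailed t test.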

HL-60 = assay: Antitumor activity against human HL-60 cells xenografted in immunodeficient Swiss athymic mouse assessed as maximum inhibition of tumor volume at 150 mg/kg/day, sc for 48 hrs on days 16 to 18 and measured on day 18 relative to control; assay type: functional; settings: HL-60, 72 h, time 3 day
Summary of the method: (§1)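 Male Swiss athymic nude mice, 8-12 wk; tumor cells (1×10^6-1×10^7, 50:50 Matrigel) implanted s.c. on flank. Randomized (n = 8-11) at 0.2-0.5 cm3. AZD1152 in Tris buffer pH 9, or vehicle (0.3 mol/L Tris), by 48-h s.c. osmotic mini-pump infusion (two 24-h pumps in sequence). Caliper volumes up to 3×/week; growth inhibition from change in control vs treated volume; one-tailed t test.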

SW-620 [2] = assay: Antitumor activity against human SW620 cells xenografted in Swiss nude mouse assessed as reduction in proportion of PhH3-positive cells within the G2-M phase at 70 mg/kg/day, sc measured over 48 hrs by flow cytometry analysis; assay type: functional, organism-based
Summary of the method: (§2)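 Male nude mice with palpable s.c. SW620 tumors (n = 4/group) received AZD1152 (0.5-150 mg/kg/d) or vehicle by constant 48-h s.c. mini-pump infusion. Tumors were then excised, fixed and disaggregated. Flow cytometry with propidium iodide gave DNA content (2N, 4N, >4N), and rabbit anti-PhH3 with fluorescein anti-rabbit IgG gave PhH3-positive cells (%).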

SW-620 [3] = assay: Antitumor activity against human SW620 cells xenografted in nude athymic rat assessed as morphologic change at 25 mg/kg/day, iv for 4 consecutive days and measured on 5 day by H&E staining based immunohistochemistry analysis; assay type: functional, organism-based
Summary of the method: (§3)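 Nude rats bearing SW620 tumors were dosed i.v. with AZD1152 at 25 mg/kg/d or with vehicle on days 1-4. Subgroups (n = 3) were killed at set days. Tumor and bone marrow sections were H&E-stained and examined histologically.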

SW-620 [4] = assay: Antitumor activity against human SW620 cells xenografted in Swiss nude mouse assessed as inhibition in PhH3 level at 2.5 mg/kg/day, sc measured over 48 hrs by flow cytometry analysis relative to control; assay type: functional; summary of the method: as §2
SW-620 [5] = assay: Antitumor activity against human SW620 cells xenografted in immunodeficient Swiss athymic mouse assessed as inhibition of tumor volume at 25 mg/kg/day, sc for 48 hrs on days 7 to 9 and measured on day 23 relative to control; assay type: functional; settings: SW-620, 408 h, time 17 day; summary of the method: as §1
SW-620 [6] = assay: Antitumor activity against human SW620 cells xenografted in nude athymic rat assessed as normal appearance in bone marrow at 25 mg/kg/day, iv for 4 consecutive days and measured on 9 day by H&E staining based immunohistochemistry analysis; assay type: functional, organism-based; summary of the method: as §3

CCN(CCCOc1ccc2c(Nc3cc(CC(=O)Nc4cccc(F)c4)[nH]n3)ncnc2c1)CCOP(=O)(O)O [BARASERTIB]
inhibition in vivo at 25 mg/kg/day (SW-620 [1]): 47%
inhibition in vivo at 150 mg/kg/day (HL-60): > 100%
Activity (SW-620 [2]): Active
Activity (SW-620 [3]): Active
inhibition in vivo at 2.5 mg/kg/day (SW-620 [4]): 69%
inhibition in vivo at 25 mg/kg/day (SW-620 [5]): 49%
Activity (SW-620 [6]): inactive
